Hits are enriched below; roughly 1.4% of the tested compounds scored in any of these assays.
GSH fluor: GSH bead compound fluorescence profile; GSH beads flow cytometry, compound fluorescence 488/530 nm; stronger effect = higher value; AID 1776; fluorescence (KMESF) at 10 µM; 190,000 compounds, 0.25% hits; in the data active = fluorescence above about 89;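 note: glutathione beads carrying GST-tagged Bcl family fusion proteins plus one bare bead set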
Diaphorase act: counter-screen for diaphorase-based assays: diaphorase activators and chemical reducers; activation factor at 20 µM; 190,000 compounds, 0.005% hits; Diaphorase/resazurin coupled assay, resorufin fluorescence, 16 min; stronger effect = higher value; 1 = vehicle wells, 0 = NADH-free wells;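 active = diaphorase activity raised at least twofold by the compound at 20 µM; inactive = activation factor below 2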
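Assay system: bacterial diaphorase enzyme (C. kluyveri) / Input: enzyme 0.07 U/mL final / Medium: 50 mM HEPES pH 7.4 with 4.542 mM MgCl2, 0.005% Tween 20 / Doses: single compound dose of 20 µM, 1% DMSO final / Incubation: 16 min enzyme reaction, ambient temperature / Signal: fluorescence, excitation 544 nm and emission 590 nm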
Avidin bead fluor: compound fluoresces at 488/530 nm on avidin beads; compound fluorescence 488/530 nm, flow cytometry; stronger effect = higher value; fluorescence (KMESF) at 10 µM; 220,000 compounds, 0.38% hits; in the data active = fluorescence above about 47
NCF1 inh: p47phox (human) inhibition | inhibition, % at 24.7 µM | AID 1274 | p47phox/p22phox peptide binding, fluorescence polarization, 2 h | 220,000 compounds, 0.53% hits | P14598;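 active = inhibition above about 30%, limit read from the data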
PMI act hi M6P: activators of human phosphomannose isomerase at near-saturating mannose 6-phosphate. P34949. coupled PMI enzyme assay, resazurin fluorescence, 20 min; stronger effect = higher value; 1 = untreated enzyme, 0 = substrate-free blank. activation factor at 20 µM. 190,000 compounds, 0.34% hits. AID 1216;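 active = activation factor of 2 or more at 20 µM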
Target sequence (P34949 whole entry, looked up): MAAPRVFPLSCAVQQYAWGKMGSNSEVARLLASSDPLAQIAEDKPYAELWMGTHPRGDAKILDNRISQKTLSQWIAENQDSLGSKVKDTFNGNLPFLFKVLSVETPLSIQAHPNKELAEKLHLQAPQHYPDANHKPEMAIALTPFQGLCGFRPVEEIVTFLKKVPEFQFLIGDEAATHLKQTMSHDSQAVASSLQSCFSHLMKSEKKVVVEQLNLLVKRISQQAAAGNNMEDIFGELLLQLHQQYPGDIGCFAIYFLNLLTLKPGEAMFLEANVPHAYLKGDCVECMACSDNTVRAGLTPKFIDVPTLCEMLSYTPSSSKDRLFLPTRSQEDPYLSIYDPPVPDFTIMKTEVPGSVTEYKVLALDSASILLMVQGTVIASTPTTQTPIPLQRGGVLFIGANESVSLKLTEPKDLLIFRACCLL
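Material: human phosphomannose isomerase with PGI, G6PDH, diaphorase coupling enzymes. Quantity: 15 ng/mL PMI. Medium: HEPES pH 7.4 buffer with MgCl2 and Tween-20. Reagent: Near-saturating mannose-6-phosphate, 1.0 mM. Compound: 20 µM single dose. Times: enzyme reaction with compound 20 min at room temperature. Detection: resorufin fluorescence at Ex 544/Em 590 nm.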
PMI activator: activators of human phosphomannose isomerase; P34949; purified human PMI, coupled resazurin fluorescence, 20 min; stronger effect = higher value; 1 = vehicle control, 0 substrate-free wells; activation factor at 20 µM; 190,000 compounds, 0.005% hits;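 active = activation factor of 2 or more at 20 µM, relative to plate controls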
Of the large screens only hits and unclear results are named; the others gave an inactive call.

O=C(CN1CCOCC1)NCc1ccccc1	Avidin bead fluor 62, NCF1 inh 43
COc1ccc(NC(=O)CSc2ccc3c4c(cccc24)C(=O)c2ccccc2-3)cc1	Avidin bead fluor 49
CCOc1ccc(OCC)c(NC(=O)C2CCCN(c3ncccn3)C2)c1 (centres undefined)	GSH fluor 264
NS(=O)(=O)c1cc(C(=O)OCC(=O)c2ccc3c(c2)OCCO3)ccc1Cl	Avidin bead fluor 51
CC(C)N(C(=O)c1sc2cc([N+](=O)[O-])ccc2c1Cl)C(C)C	none
CCCOc1ccc(C2CC(=O)NC2=O)cc1 (centres undefined)	none
Cc1ccc(/C=C2\CCC3=C2OC(N)=C(C#N)C3c2ccc(C)cc2)cc1 (centres undefined)	Avidin bead fluor 66
c1ccc(-c2nc3ccccc3c3nncn23)cc1	NCF1 inh 35
Cc1c([N+](=O)[O-])c(C(=O)Sc2ccc(Br)cc2)nn1C	NCF1 inh 39.1 (no result: GSH fluor, Diaphorase act, PMI act hi M6P, PMI activator)
O=C(CC12CC3CC(CC(C3)C1)C2)Nc1cccc2ncccc12	none
CCCCSc1cnn(-c2ccccc2)c(=O)c1SCCCC	NCF1 inh 65.2
COc1cccc(C2CC(C(F)(F)F)n3ncc(C(=O)NC(C)(C)C)c3N2)c1 (centres undefined)	none
Cc1cccc2sc(NNC(=O)c3ccc(S(=O)(=O)N4CCc5ccccc5C4)cc3)nc12	PMI act hi M6P 2.1
COc1ccc(CC(=O)OC(C)CN2CCCCC2)cc1 (centres undefined)	none
Nc1nnc(SCC(=O)c2cccc([N+](=O)[O-])c2)s1	none
COc1ccc(NC(=O)CN2C(=O)C(C)Oc3ccccc32)cc1 (centres undefined)	none
CCOC(=O)C1(C)/C(=N/Nc2ccccc2OC)C(=O)C(=O)N1c1ccccc1 (centres undefined)	none
Cc1onc(-c2ccccc2)c1C(=O)Nc1ccon1	NCF1 inh 36
COc1ccc(-c2cc3ccccc3oc2=O)cc1NC(=O)c1ccc(Br)o1	Avidin bead fluor 47, NCF1 inh 40.7
NC(=S)N/N=C\c1c2ccccc2cc2ccccc12	PMI act hi M6P 2.3
CCS(=O)(=O)N1CCN(Cc2c[nH]c3ccccc23)CC1	none
CC(O)C1C(=O)OC2(C)CC(C)(C)NC(=S)N12 (centres undefined)	GSH fluor 119
CCO[C@H]1OC(C(=O)NCc2nc3ccccc3[nH]2)=C[C@@H](C)[C@@H]1CCCO	none
CC(C)CNS(=O)(=O)c1cc(C(=O)N2CC(C)OC(C)C2)c(Cl)cc1Cl (centres undefined)	none
NC1=NC(c2ccc(F)cc2)n2c(nc3ccccc32)N1 (centres undefined)	none
Cc1ccccc1-n1cnnc1SCC(=O)N1CCN(c2ccccc2)CC1	Avidin bead fluor 50
COC(=O)c1sc(-c2ccc(C(C)(C)C)cc2)cc1NC(=O)CCC(=O)O	NCF1 inh 33.0 (no result: GSH fluor, Diaphorase act, PMI act hi M6P, PMI activator)
O=C(COc1ccc(S(=O)(=O)N2CCCCC2)cc1)NCc1cccnc1	NCF1 inh 35
O=C(CSc1nnc(SCc2cccc3ccccc23)s1)N/N=C/c1c[nH]c2ccccc12	none
NC(=S)NNC(=O)Nc1cccc(Cl)c1	none
COc1ccc2[nH]c(C)cc(=O)c2c1	none
CCN1CCN(Cc2ccc(NC(=O)c3cc(NC(=O)c4cc(-c5ccc(OC)cc5)n[nH]4)cc(OC)c3)cc2C(F)(F)F)CC1	NCF1 inh 38.2 (no result: GSH fluor, Diaphorase act, PMI act hi M6P, PMI activator)
COCCN1C(=O)c2ccccc2C(C(=O)NCc2ccco2)C1c1c[nH]c2ccccc12 (centres undefined)	Avidin bead fluor 47
O=C(NCc1ccc(F)cc1)c1ccc(N2CCc3ccccc32)c([N+](=O)[O-])c1	none
COC(=O)C1CC(O)CN1C(=O)NC1CCCCC1 (centres undefined)	PMI act hi M6P 2.4
N#Cc1cccc(NC(=O)CSc2ccc3c4c(cccc24)C(=O)c2ccccc2-3)c1	NCF1 inh 40
COc1[nH]c(/N=C/c2ccccc2)c(C#N)c1C#N	none
COc1ccc(C2CC(c3ccc(OC)cc3)n3nc(N)nc3N2)cc1 (centres undefined)	none (no result: GSH fluor, Avidin bead fluor, NCF1 inh)
Cc1cccc2cc(-c3ccccc3)c(-c3ccccc3)c[n+]12	NCF1 inh 49.2
Nc1ccc(N2CCN(CCCCN3C(=O)C4CCCN4C3=O)CC2)cc1 (centres undefined)	none
CCO[C@@H]1OC(C(=O)NCc2nc3ccccc3[nH]2)=C[C@H](C)[C@H]1CCCO	NCF1 inh 45
C#CCOCCOCCOCCNc1nc(N2CCN(C(=O)[C@H](CCCCN)n3cc(C(N)COC(=O)C(F)(F)F)nn3)CC2)nc(N2CCN(C(=O)[C@H](CCCCN)n3cc(C(N)CC(C)C)nn3)CC2)n1 (some centres undefined)	NCF1 inh 33.8 (no result: GSH fluor, Diaphorase act, PMI act hi M6P, PMI activator)
O=C(CCC(=O)NNC(=O)COc1ccccc1)NCc1ccccc1	none
CCOc1cc(N2CCOCC2)c(OCC)cc1NC(C)C(=O)N1CCN(CC)CC1 (centres undefined)	NCF1 inh 66.7
O=[N+]([O-])c1cc(/C=N/O)ccc1SCc1ccccc1Cl	none
O=C(N/N=C/c1ccc2c(c1)OCO2)c1sc2cc(Cl)ccc2c1Cl	NCF1 inh 31.5
Cc1ccc(C(=O)N/N=C\c2ccc[nH]2)cc1[N+](=O)[O-]	none
COc1ccc(NS(=O)(=O)c2cc([N+](=O)[O-])ccc2N/N=C\c2c(C)[nH]c3ccccc23)cc1	Avidin bead fluor 51
CCOc1ccc2nc(NC(=O)c3cccc(-c4cc5ccccc5oc4=O)c3)sc2c1	Avidin bead fluor 74, NCF1 inh 57
CCOC(CNC(=O)c1nnc(Cc2cc(OC)c(OC)c(OC)c2)o1)OCC	none
Cc1cc(-c2ccccc2)nc(N(C)NC(=O)c2c(F)cccc2F)c1S(C)(=O)=O	NCF1 inh 115
O=C(N/C(=C\c1cccnc1)C(=O)N1CCOCC1)c1cccc(Br)c1	none
CC(C(=O)OCc1nnc(-c2ccccc2)o1)N1C(=O)c2ccccc2C1=O (centres undefined)	GSH fluor 263
CCC(C)NC(=O)C1c2cc(OC)c(OC)cc2C(=O)N(C)C1c1cccs1 (centres undefined)	Avidin bead fluor 67
COC(=O)c1cc(OC)c(OC)cc1NC(=O)Cc1cccs1	none (no result: Diaphorase act, PMI act hi M6P, PMI activator)
O=C(NCCCN1CCOCC1)c1ccc(CS(=O)(=O)Cc2ccc(Cl)cc2)o1	none
Cc1cccc(NCc2cc(Cl)cc(Cl)c2O)n1	Avidin bead fluor 175
CC(=O)Nc1ccc(C2(O)COc3ccccc3O2)cc1 (centres undefined)	GSH fluor 262
COc1ccccc1N(C)S(=O)(=O)c1ccc(C(=O)NC(C)(C)C)cc1	NCF1 inh 179
Nc1nonc1/C(=N/O)N1CCN(CCO)CC1	GSH fluor 261
O=C(CSc1nnc(CNC(=O)c2ccco2)o1)Nc1ccccc1	Avidin bead fluor 59
Cc1nc(NC(=O)C2CC3CCCC(C2)C3=O)sc1C (centres undefined)	none
